Measurements of several laboratories.
Lines come from different studies, so protocols differ.
Organism: Bacillus subtilis
Observed: microbial growth

| SMILES | test | test system | setting | MIC |
| --- | --- | --- | --- | --- |
| Oc1cc(Cl)ccc1Oc1ccc(Cl)cc1Cl | – | – | – | 1.8 µg/mL |
| CCCCCCCCCCCC(=O)C(F)(F)P(=O)(O)O | – | ATCC23857 | – | > 200 µg/mL |
| CO[C@@H]1[C@@H](OC(N)=O)[C@@H](O)[C@H](Oc2ccc3c(O)c(NC(=O)c4ccc(O)c(CC=C(C)C)c4)c(=O)oc3c2C)OC1(C)C | broth dilution | ATCC6633 | – | < 6.25 µM |
| CCCCCCCCCCCC(=O)OC[C@H]1O[C@@H](n2cc(C)c(=O)[nH]c2=O)C[C@@H]1OC(=O)c1ccc(C(C)(C)C)cc1 | broth dilution | – | – | 1 µg/mL |
| CCCCCCCCCCCCCCCC(=O)NP(=O)(O)O | – | ATCC23857 | – | > 200 µg/mL |
| Cc1c(NN=C(C#N)C2=NC(=O)CS2)c(=O)n(-c2ccccc2)n1C | broth dilution | – | – | 0.98 µg/mL |
| CC1C(=NOCc2cn(-c3ccccc3)nn2)CC(c2ccccc2)OC1c1ccccc1 (stereo not shown) | broth dilution | MTCC121 | 24 h | 50 µg/mL |
| CCCCCCCCCC(=O)N[C@@H](Cc1c[nH]c2ccccc12)C(=O)N[C@H](CC(N)=O)C(=O)N[C@@H](CC(=O)O)C(=O)N[C@@H]1C(=O)NCC(=O)N[C@@H](CCCN)C(=O)N[C@@H](CC(=O)O)C(=O)N[C@H](C)C(=O)N[C@@H](CC(=O)O)C(=O)NCC(=O)N[C@H](CO)C(=O)N[C@@H]([C@H](C)CC(=O)O)C(=O)N[C@@H](CC(=O)c2ccccc2N)C(=O)O[C@@H]1C | broth dilution | 168 | – | 0.25 µg/mL |
| CCCCCCCC(=O)CP(=O)(O)O | – | ATCC23857 | – | > 200 µg/mL |
| CCC1C(=NOCc2cn(-c3ccccc3)nn2)CC(c2ccccc2)OC1c1ccccc1 (stereo not shown) | broth dilution | MTCC121 | 24 h | 25 µg/mL |
